The species entered for one experiment is Homo sapiens. Put plainly: Selectivity index, ratio of Ki for human recombinant CB1 receptor to Ki for human recombinant CB2 receptor.
Experiment [1] deals with T1, Cannabinoid receptor 2 (Homo sapiens, UniProt P34972). Put plainly: Displacement of [3H]CP-55,940 from human recombinant CB2 receptor transfected in HEK cells. It counts as cell-based, HEK293.
Another experiment concerns the target Cannabinoid receptor 1 (Homo sapiens, UniProt P21554). Briefly: biochemical. The class given is cell-based, HEK293.
For experiment [2], the target named is T1, Cannabinoid receptor 2. Briefly: Inverse agonist activity at human CB2 receptor expressed in CHO cells assessed as increase of forskolin-induced cAMP level at 10 uM by scintillation counting. The class given is functional, cell-based. A digest of the protocol: (§1)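 CHO cells expressing human CB2, trypsinized, 1 × 10⁶ cells per assay in HEPES-buffered saline with glucose, pH 7.4, 37 °C. Preincubated 10 min with 0.5 mM Ro 20-1724. Compound tested with 1 μM forskolin. Stopped with cold 6% TCA, ether-extracted, cAMP measured by [³H]cAMP competition binding to adrenal binding protein with scintillation counting. Given as % cAMP increase; means of ≥4 experiments in duplicate.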

In experiment [3] the target is T1, Cannabinoid receptor 2. Put plainly: Inverse agonist activity at human CB2 receptor expressed in CHO cells assessed as increase of forskolin-induced cAMP level at 1 uM by scintillation counting. The class given is functional, cell-based. The essentials:
as §1

The target in experiment [4] is T1, Cannabinoid receptor 2. The note with it: CHO, 10 uM.
Experiment [5] concerns the target T1, Cannabinoid receptor 2. Particulars: CHO, 1 uM.
For experiment [6], the system named is Mus musculus. Briefly: Analgesic activity in ip dosed mouse assessed as reduction of formalin-induced inflammatory pain administered 15 mins before formalin challenge measured for 15 to 60 mins. It counts as functional, organism-based. The essentials:
(§2)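 Mice (n = 8−10 per group) got compound ip (1 or 3 mg/kg) or vehicle 15 min before formalin (1.25% in saline, 30 μL) into the dorsal hindpaw. Where used, COR167 (1 mg/kg, ip) was given 5 min before compound. Time spent licking plus elevating the paw was scored every 5 min over phase 1 (0−7 min) and phase 2 (15−60 min). Mean ± SEM; ANOVA with Dunnett's test.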

The test system of experiment [7] is Mus musculus. Briefly: Antinociceptive activity in mouse assessed as reduction of formalin-induced nocifensive response at 1 to 3 mg/kg, ip administered 15 mins before formalin challenge measured for 0 to 7 mins. It counts as functional, organism-based. The essentials:
as §2

The test system of experiment [8] is Mus musculus. Briefly: Antinociceptive activity in mouse assessed as reduction of formalin-induced nocifensive response at 1 mg/kg, ip administered 15 mins before formalin challenge measured for 0 to 7 mins in presence of CB2 agonist COR167. It counts as functional, organism-based. Also on record: dose 1 mg/kg. The essentials:
as §2

Experiment [9] deals with Mus musculus. Put plainly: Analgesic activity in mouse assessed as reduction of formalin-induced inflammatory pain at 1 mg/kg, ip administered 15 mins before formalin challenge measured for 15 to 60 mins in presence of CB2 agonist COR167. The class given is functional, organism-based. Also on record: dose 1 mg/kg. The essentials: as §2

The structures appear in SMILES notation. The source made the active and inactive calls. No cut-off for these calls is given here.

Chain of Cannabinoid receptor 1 (P21554 whole entry): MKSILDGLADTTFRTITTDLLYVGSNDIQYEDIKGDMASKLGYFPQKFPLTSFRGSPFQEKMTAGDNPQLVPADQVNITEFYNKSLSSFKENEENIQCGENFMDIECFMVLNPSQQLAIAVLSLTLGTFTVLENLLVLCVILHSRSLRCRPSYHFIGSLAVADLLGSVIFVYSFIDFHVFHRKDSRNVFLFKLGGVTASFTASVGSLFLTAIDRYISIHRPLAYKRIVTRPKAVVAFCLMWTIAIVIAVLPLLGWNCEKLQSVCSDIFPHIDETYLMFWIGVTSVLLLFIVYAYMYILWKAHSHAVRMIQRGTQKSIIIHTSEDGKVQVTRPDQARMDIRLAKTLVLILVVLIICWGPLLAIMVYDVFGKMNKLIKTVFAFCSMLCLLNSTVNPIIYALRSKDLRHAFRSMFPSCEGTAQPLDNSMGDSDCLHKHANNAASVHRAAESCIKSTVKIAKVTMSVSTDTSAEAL
T1 sequence (P34972 whole entry): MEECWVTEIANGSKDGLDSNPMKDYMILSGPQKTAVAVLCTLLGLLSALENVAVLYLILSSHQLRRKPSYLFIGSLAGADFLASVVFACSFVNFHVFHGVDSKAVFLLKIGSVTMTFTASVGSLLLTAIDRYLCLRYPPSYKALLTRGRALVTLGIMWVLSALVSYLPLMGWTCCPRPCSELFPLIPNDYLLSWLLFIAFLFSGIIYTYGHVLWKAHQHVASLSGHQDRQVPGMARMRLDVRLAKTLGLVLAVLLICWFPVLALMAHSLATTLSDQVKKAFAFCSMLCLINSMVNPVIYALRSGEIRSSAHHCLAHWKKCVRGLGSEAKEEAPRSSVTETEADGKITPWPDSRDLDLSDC

With `CCCCn1cc(CC(=O)NC23CC4CC(CC(C4)C2)C3)c2cc(-c3ccccc3)ccc21`, in the experiment listed under Homo sapiens, the Ratio Ki is above 487. The Ki on Cannabinoid receptor 2 [1] was 0.0205 µM; at Cannabinoid receptor 1, above 10 µM.

Consider `CCCCCn1cc(C(=O)C(=O)NC23CC4CC(CC(C4)C2)C3)c2cc(-c3ccccc3)ccc21`, for which the Activity is 70% on Cannabinoid receptor 2 [2] and 55% at Cannabinoid receptor 2 [3]. For the same compound, the Ratio Ki in the experiment filed under Homo sapiens is above 787. For the same compound, the Ki was 0.0127 µM on Cannabinoid receptor 2 [1] and above 10 µM at Cannabinoid receptor 1.

Turning to `CCCCCn1cc(C(=O)NC23CC4CC(CC(C4)C2)C3)c(=O)c2cc(-c3ccco3)ccc21`, at Cannabinoid receptor 1, the Ki was above 10 µM.

For `CCCC(C)(C)c1ccc2c(c1)OC(C)(C)[C@@H]1CC=C(C)C[C@@H]21`, the inhibition against Cannabinoid receptor 2 [4] turned out to be 94%; on Cannabinoid receptor 2 [5], 87%.

As to `C=CCn1cc(C(=O)C(=O)NC23CC4CC(CC(C4)C2)C3)c2cc(-c3ccccc3)ccc21`, in the experiment listed under Homo sapiens, the Ratio Ki turned out to be 154. In addition, the Ki turned out to be 0.0254 µM on Cannabinoid receptor 2 [1] and 3.92 µM at Cannabinoid receptor 1.

As to `O=C(Cc1cn(Cc2ccccc2)c2ccc(-c3ccccc3)cc12)NC12CC3CC(CC(C3)C1)C2`, the Ratio Ki in the experiment filed under Homo sapiens was above 52. Also, the Ki on Cannabinoid receptor 2 [1] is 0.189 µM; at Cannabinoid receptor 1, above 10 µM.

Take `C=CCn1cc(CC(=O)NC2CCCCCC2)c2cc(-c3ccco3)ccc21`: the Ratio Ki in the experiment filed under Homo sapiens was above 26. The Ki was 0.377 µM at Cannabinoid receptor 2 [1] and above 10 µM at Cannabinoid receptor 1.

On to `C=CCCn1cc(CC(=O)NC23CC4CC(CC(C4)C2)C3)c2cc(-c3ccccc3)ccc21`, for which the Ratio Ki in the experiment listed under Homo sapiens was found to be 103. Besides, the Ki on Cannabinoid receptor 2 [1] was 0.0178 µM; at Cannabinoid receptor 1, 1.83 µM.

As to `CCCCCn1cc(C(=O)C(=O)NC2CCCCC2)c2cc(-c3ccccc3)ccc21`, the Ratio Ki in the experiment listed under Homo sapiens is above 892. Also, the Ki on Cannabinoid receptor 2 [1] is 0.0112 µM; at Cannabinoid receptor 1 it was above 10 µM.

`CCCCCn1cc(CC(=O)NC23CC4CC(CC(C4)C2)C3)c2cc(-c3ccccc3)ccc21`: the Ratio Ki in the experiment filed under Homo sapiens is 34. Moreover, the Ki at Cannabinoid receptor 2 [1] was determined as 0.07 µM; at Cannabinoid receptor 1, 2.38 µM.

As for `CCCCCn1cc(C(=O)NC23CC4CC(CC(C4)C2)C3)c2ccc(-c3ccccc3)cc21`, the Ratio Ki in the experiment listed under Homo sapiens is 0.6. The Ki on Cannabinoid receptor 2 [1] came to 0.00352 µM; on Cannabinoid receptor 1, 0.00203 µM.

Turning to `C=CCn1cc(C(=O)NC23CC4CC(CC(C4)C2)C3)c2cc(-c3ccccc3)ccc21`, the Ratio Ki in the experiment listed under Homo sapiens was 26.5. Moreover, the Ki was 0.00182 µM at Cannabinoid receptor 2 [1] and 0.0482 µM on Cannabinoid receptor 1.

`C=CCn1cc(CC(=O)NC23CC4CC(CC(C4)C2)C3)c2cc(-c3ccccc3)ccc21`: the Activity worked out at 88% on Cannabinoid receptor 2 [2] and 67% on Cannabinoid receptor 2 [3]. The Ratio Ki in the experiment filed under Homo sapiens worked out at 10.6. Also, the inhibition constant (Ki) at Cannabinoid receptor 2 [1] turned out to be 0.05 µM; on Cannabinoid receptor 1, 0.53 µM.

Turning to `Cn1cc(CC(=O)NC23CC4CC(CC(C4)C2)C3)c2cc(-c3ccccc3)ccc21`, the Ratio Ki in the experiment listed under Homo sapiens worked out at 5. The Ki at Cannabinoid receptor 2 [1] was found to be 0.098 µM; at Cannabinoid receptor 1, 0.488 µM.

For `CCCn1cc(CC(=O)NC23CC4CC(CC(C4)C2)C3)c2cc(-c3ccccc3)ccc21`, the Ratio Ki in the experiment listed under Homo sapiens was 128. The Ki at Cannabinoid receptor 2 [1] was found to be 0.0118 µM; on Cannabinoid receptor 1, 1.51 µM.

In the case of `CCCCCn1cc(C(=O)C(=O)NC23CC4CC(CC(C4)C2)C3)c2cc(-c3ccco3)ccc21`, the Activity entry was “Dose-dependent effect” in the experiment with Mus musculus [6], 163% at Cannabinoid receptor 2 [2] and 138% at Cannabinoid receptor 2 [3]. In the experiment with Mus musculus [7], the result was inactive. The Ratio Ki in the experiment filed under Homo sapiens is 932. Also, the outcome in the experiment on Mus musculus [8] and with Mus musculus [9] was Active. The values for the inhibition constant Ki at Cannabinoid receptor 2 [1] and at Cannabinoid receptor 1 were 0.00037 µM and 0.345 µM, respectively.

For the compound `C=CCn1cc(C(=O)NC23CC4CC(CC(C4)C2)C3)c2cc(-c3ccco3)ccc21`, the Ratio Ki in the experiment filed under Homo sapiens is 488. Also, the figures for the Ki on Cannabinoid receptor 2 [1] and at Cannabinoid receptor 1 were 0.00573 µM and 2.79 µM, respectively.

With `O=C(Cc1c[nH]c2ccc(-c3ccccc3)cc12)NC12CC3CC(CC(C3)C1)C2`, in the experiment filed under Homo sapiens, the Ratio Ki was above 141. In addition, the Ki was 0.0708 µM on Cannabinoid receptor 2 [1] and above 10 µM at Cannabinoid receptor 1.

As for `CCCCCn1cc(C(=O)NC23CC4CC(CC(C4)C2)C3)c2cc(-c3ccccc3)ccc21`, the Ratio Ki in the experiment listed under Homo sapiens turned out to be 90.7. For the same compound, the Ki on Cannabinoid receptor 2 [1] was 0.0116 µM; on Cannabinoid receptor 1, 1.05 µM.

As to `C=CCn1cc(CC(=O)NC2CCCCC2)c2cc(OCc3cccc(OC)c3)ccc21`, the Ratio Ki in the experiment listed under Homo sapiens is above 25. In addition, the inhibition constant Ki is 0.4 µM on Cannabinoid receptor 2 [1] and above 10 µM at Cannabinoid receptor 1.

In the case of `C=CCn1cc(CC(=O)NC23CC4CC(CC(C4)C2)C3)c2cc(Br)ccc21`, the Ratio Ki in the experiment listed under Homo sapiens was above 9. For the same compound, the Ki on Cannabinoid receptor 2 [1] is 1.09 µM; on Cannabinoid receptor 1, above 10 µM.

Regarding `C=CCn1cc(C(=O)NC23CC4CC(CC(C4)C2)C3)c2cc(-c3ccc(O)cc3)ccc21`, the values for the Activity on Cannabinoid receptor 2 [2] and at Cannabinoid receptor 2 [3] were 68% and 51%, respectively. The Ratio Ki in the experiment filed under Homo sapiens is above 450. The Ki on Cannabinoid receptor 2 [1] is 0.0222 µM; at Cannabinoid receptor 1 it was above 10 µM.

Regarding `CCCCCn1cc(C(=O)NC23CC4CC(CC(C4)C2)C3)c2cc(-c3cccs3)ccc21`, the Activity came to 135% at Cannabinoid receptor 2 [2] and 106% at Cannabinoid receptor 2 [3]. Also, the Ratio Ki in the experiment listed under Homo sapiens was 568. Further, the Ki on Cannabinoid receptor 2 [1] is 0.00637 µM; on Cannabinoid receptor 1, 3.62 µM.

Take `C=CCn1cc(C(=O)C(=O)NC23CC4CC(CC(C4)C2)C3)c2cc(-c3ccco3)ccc21`: the Activity on Cannabinoid receptor 2 [2] came out at 75%; on Cannabinoid receptor 2 [3], 62%. In addition, the Ratio Ki in the experiment filed under Homo sapiens was found to be 351. Further, the Ki on Cannabinoid receptor 2 [1] came out at 0.0103 µM; at Cannabinoid receptor 1, 3.62 µM.

`CCn1cc(CC(=O)NC23CC4CC(CC(C4)C2)C3)c2cc(-c3ccccc3)ccc21`: in the experiment listed under Homo sapiens, the Ratio Ki is 10.4. For the same compound, the results for the Ki on Cannabinoid receptor 2 [1] and at Cannabinoid receptor 1 were 0.067 µM and 0.698 µM, respectively.

As to `C=CCn1cc(CC(=O)NC23CC4CC(CC(C4)C2)C3)c2cc(-c3ccco3)ccc21`, in the experiment filed under Homo sapiens, the Ratio Ki came to 11.2. For the same compound, the Ki on Cannabinoid receptor 2 [1] was 0.05 µM; at Cannabinoid receptor 1 it was 0.56 µM.

As to `CCCCCn1cc(CC(=O)NC23CC4CC(CC(C4)C2)C3)c2cc(Br)ccc21`, in the experiment filed under Homo sapiens, the Ratio Ki is 32.4. The figures for the Ki on Cannabinoid receptor 2 [1] and on Cannabinoid receptor 1 were 0.17 µM and 5.51 µM, respectively.

With `CCCCCn1cc(CC(=O)NC23CC4CC(CC(C4)C2)C3)c2cc(-c3ccco3)ccc21`, in the experiment filed under Homo sapiens, the Ratio Ki came out at 15.1. The inhibitory constant (Ki) at Cannabinoid receptor 2 [1] was 0.11 µM; at Cannabinoid receptor 1, 1.66 µM.

For `CCCCCn1cc(C(=O)NC23CC4CC(CC(C4)C2)C3)c2cc(-c3ccco3)ccc21`, the Activity entry in the experiment with Mus musculus [6] was “Dose-dependent effect”; at Cannabinoid receptor 2 [2], 110%; on Cannabinoid receptor 2 [3] it was 93%. The result in the experiment with Mus musculus [7], in the experiment on Mus musculus [8] and with Mus musculus [9] was inactive. The Ratio Ki in the experiment listed under Homo sapiens turned out to be 138. In addition, the Ki on Cannabinoid receptor 2 [1] stood at 0.00248 µM; at Cannabinoid receptor 1, 0.342 µM.

Source of the values: ChEMBL document CHEMBL2086369, “Design, synthesis, and pharmacological characterization of indol-3-ylacetamides, indol-3-yloxoacetamides, and indol-3-ylcarboxamides: potent and selective CB2 cannabinoid receptor inverse agonists” (J Med Chem, 2012).
